Test results from ChEMBL document CHEMBL1128557, “Synthesis, antitumor activity, and chemical properties of silaplatin and related platinum (II) and platinum (IV) complexes derived from beta-silyl amines” (J Med Chem, 1995).
Values joined by “and” are separate entries in the source; they are usually repeats but may differ in a detail not shown here. Equal entries are not always repeated. Blank lines part the entries; values can stand above or below the substance they belong to.

Assays:
[1] = test system: Tumor Cell line; assay: Evaluated in vitro for the log10 molecular concentration that caused […] tumor growth of 60 human tumor cell lines.; assay type: functional, cell-based
How it was run: (§1)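 Cells preincubated 24 h, then exposed to the agent at five 10-fold dilutions (0.01–100 μM for the platinum complexes) for 48 h. Cells fixed in situ and stained; solubilized stain read spectrophotometrically. Panel of leukemia, non-small-cell lung, ovarian and renal lines. Log GI50 or TGI taken per cell line in one experiment, then averaged across lines.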

[2] = test system: Tumor Cell line; assay: Evaluated in vitro for the log10 molecular concentration that caused 50 % inhibition of tumor growth of 60 human tumor cell lines; assay type: functional, cell-based; how it was run: as §1
[3] = test system: Tumor Cell line; assay: The compound was evaluated in vitro for the log10 molecular concentration that caused 50 % of 60 human tumor cell line kills; assay type: ADME, cell-based
How it was run: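 Human tumor cell lines (leukemia, non-small-cell lung, ovarian, renal) were preincubated 24 h. Platinum complexes were then added as five 10-fold dilutions, 0.01–100 μM, for 48 h, followed by in situ fixation and staining, with solubilized stain read spectrophotometrically. Log LC50 (50% cell kill) was averaged across cell lines within one experiment.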

[4] = organism: Mus musculus; assay: The compound was evaluated for the percentage increase in life span (ILS) based on dying mice only (excludes day 40 survivors) for following doses against L1210 Leukemia cell line, day9; assay type: functional, organism-based
[5] = test system: Mus musculus; assay: The compound was evaluated for the mean body weight change (BWC) in mice infected with cisplatin sensitive L1210 Leukemia (dose 40 mg/kg, ip),day 1; assay type: functional, organism-based; parameters: dose 40 mg/kg
How it was run: (§2)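 CD2F1 mice implanted ip on day 0 with 10^5 L1210/0 (parent) leukemia cells, in groups of 6 or 10 (20 or 30 controls). Complexes given ip in saline plus Tween 80 on days 1, 5 and 9. BWC is the group mean weight change, day 5 minus day 1. MST is median survival and %ILS is calculated from MST, both from dying mice only, excluding day 30 survivors.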

[6] = test system: Mus musculus; assay: The compound was evaluated for the median survival time (MST) in mice infected with cisplatin resistant L1210 Leukemia (dose 15 mg/kg, ip), day 1; assay type: functional, organism-based; parameters: dose 15 mg/kg
How it was run: (§3)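 On day 0, 10⁵ parent or cisplatin-resistant L1210 cells were implanted ip into CD2F1 mice, 6 or 10 per dose group (20 or 30 controls). Dosing was ip on days 1, 5 and 9 in saline plus Tween 80. Median survival time was taken from dying mice only, excluding day-30 survivors. Both sublines were tested concurrently.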

[7] = test system: Mus musculus; assay: The compound was evaluated for the median survival time (MST) in mice infected with cisplatin sensitive L1210 Leukemia (dose 80 mg/kg, ip), day 5; assay type: functional, organism-based; parameters: dose 80 mg/kg; how it was run: as §2
[8] = test system: Mus musculus; assay: The compound was evaluated for the median survival time (MST) in mice infected with cisplatin sensitive L1210 Leukemia (dose 15 mg/kg, ip), day 1; assay type: functional, organism-based; parameters: dose 15 mg/kg; how it was run: as §2
[9] = test system: Mus musculus; assay: The compound was evaluated for the mean body weight change (BWC) in mice infected with cisplatin resistant L1210 Leukemia (dose 5 mg/kg, ip),day 1; assay type: functional, organism-based; parameters: dose 5 mg/kg
How it was run: (§4)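 CD2F1 mice, 6 or 10 per dose group (20 or 30 controls), were implanted ip on day 0 with 10⁵ L1210/0 (parent) or L1210/cisplatin (resistant) leukemia cells. Complexes were given ip in saline plus Tween 80 on days 1, 5 and 9. Read-out was mean body weight change per group, day 5 minus day 1. Sensitive and resistant arms ran simultaneously from the same preparations.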

[10] = test system: Mus musculus; assay: The compound was evaluated for the mean body weight change (BWC) in mice infected with cisplatin sensitive L1210 Leukemia (dose 10 mg/kg, ip),day 9; assay type: functional, organism-based; parameters: dose 10 mg/kg; how it was run: as §2
[11] = organism: Mus musculus; assay: The compound was evaluated for the percentage increase in life span (ILS) based on dying mice only (excludes day 15 survivors) for following doses against L1210 Leukemia cell line, day1; assay type: functional, organism-based
[12] = test system: Mus musculus; assay: The compound was evaluated for the mean body weight change (BWC) in mice infected with cisplatin resistant L1210 Leukemia (dose 30 mg/kg, ip),day 1; assay type: functional, organism-based; parameters: dose 30 mg/kg; how it was run: as §4
[13] = test system: Mus musculus; assay: The compound was evaluated for the median survival time (MST) in mice infected with cisplatin sensitive L1210 Leukemia (dose 30 mg/kg, ip), day 1; assay type: functional, organism-based; parameters: dose 30 mg/kg; how it was run: as §2
[14] = test system: Mus musculus; assay: The compound was evaluated for the median survival time (MST) in mice infected with cisplatin resistant L1210 Leukemia (dose 20 mg/kg, ip), day 1; assay type: functional, organism-based; parameters: dose 20 mg/kg; how it was run: as §3
[15] = test system: Mus musculus; assay: The compound was evaluated for the mean body weight change (BWC) in mice infected with cisplatin sensitive L1210 Leukemia (dose 10 mg/kg, ip),day 5; assay type: functional, organism-based; parameters: dose 10 mg/kg; how it was run: as §2
[16] = test system: Mus musculus; assay: The compound was evaluated for the median survival time (MST) in mice infected with cisplatin sensitive L1210 Leukemia (dose 10 mg/kg, ip), day 5; assay type: functional, organism-based; parameters: dose 10 mg/kg; how it was run: as §2
[17] = test system: Mus musculus; assay: The compound was evaluated for the median survival time (MST) in mice infected with cisplatin resistant L1210 Leukemia (dose 30 mg/kg, ip), day 1; assay type: functional, organism-based; parameters: dose 30 mg/kg; how it was run: as §3
[18] = organism: Mus musculus; assay: The compound was evaluated for the percentage increase in life span (ILS) based on dying mice only (excludes day survivors) for following doses against L1210 Leukemia cell line, day1; assay type: functional, organism-based; how it was run: as §2
[19] = test system: Mus musculus; assay: The compound was evaluated for the mean body weight change (BWC) in mice infected with cisplatin sensitive L1210 Leukemia (dose 5 mg/kg, ip),day 1; assay type: functional, organism-based; parameters: dose 5 mg/kg; how it was run: as §2
[20] = test system: Mus musculus; assay: The compound was evaluated for the median survival time (MST) in mice infected with cisplatin sensitive L1210 Leukemia (dose 10 mg/kg, ip), day 9; assay type: functional, organism-based; parameters: dose 10 mg/kg; how it was run: as §2
[21] = test system: Mus musculus; assay: The compound was evaluated for the mean body weight change (BWC) in mice infected with cisplatin sensitive L1210 Leukemia (dose 20 mg/kg, ip),day 1; assay type: functional, organism-based; parameters: dose 20 mg/kg; how it was run: as §4
[22] = test system: Mus musculus; assay: The compound was evaluated for the median survival time (MST) in mice infected with cisplatin sensitive L1210 Leukemia (dose 40 mg/kg, ip), day 5; assay type: functional, organism-based; parameters: dose 40 mg/kg; how it was run: as §2
[23] = test system: Mus musculus; assay: The compound was evaluated for the median survival time (MST) in mice infected with cisplatin resistant L1210 Leukemia (dose 5 mg/kg, ip), day 1; assay type: functional, organism-based; parameters: dose 5 mg/kg; how it was run: as §3
[24] = test system: Mus musculus; assay: The compound was evaluated for the mean body weight change (BWC) in mice infected with cisplatin sensitive L1210 Leukemia (dose 20 mg/kg, ip),day 5; assay type: functional, organism-based; parameters: dose 20 mg/kg; how it was run: as §2
[25] = organism: Mus musculus; assay: The compound was evaluated for the percentage increase in life span (ILS) based on dying mice only (excludes day 10 survivors) for following doses against L1210 Leukemia cell line, day5; assay type: functional, organism-based
[26] = test system: Mus musculus; assay: The compound was evaluated for the median survival time (MST) in mice infected with cisplatin sensitive L1210 Leukemia (dose 20 mg/kg, ip), day 5; assay type: functional, organism-based; parameters: dose 20 mg/kg; how it was run: as §2
[27] = test system: Mus musculus; assay: The compound was evaluated for the mean body weight change (BWC) in mice infected with cisplatin sensitive L1210 Leukemia (dose 80 mg/kg, ip),day 9; assay type: functional, organism-based; parameters: dose 80 mg/kg; how it was run: as §2
[28] = test system: Mus musculus; assay: The compound was evaluated for the median survival time (MST) in mice infected with cisplatin sensitive L1210 Leukemia (dose 20 mg/kg, ip), day 1; assay type: functional, organism-based; parameters: dose 20 mg/kg; how it was run: as §2
[29] = organism: Mus musculus; assay: The compound was evaluated for the percentage increase in life span (ILS) based on dying mice only (excludes day 20 survivors) for following doses against L1210 Leukemia cell line, day5; assay type: functional, organism-based
[30] = organism: Mus musculus; assay: The compound was evaluated for the percentage increase in life span (ILS) based on dying mice only (excludes day 40 survivors) for following doses against L1210 Leukemia cell line, day5; assay type: functional, organism-based
[31] = test system: Mus musculus; assay: The compound was evaluated for the mean body weight change (BWC) in mice infected with cisplatin sensitive L1210 Leukemia (dose 30 mg/kg, ip),day 1; assay type: functional, organism-based; parameters: dose 30 mg/kg; how it was run: as §2
[32] = test system: Mus musculus; assay: The compound was evaluated for the mean body weight change (BWC) in mice infected with cisplatin sensitive L1210 Leukemia (dose 20 mg/kg, ip),day 9; assay type: functional, organism-based; parameters: dose 20 mg/kg; how it was run: as §2
[33] = test system: Mus musculus; assay: The compound was evaluated for the median survival time (MST) in mice infected with cisplatin sensitive L1210 Leukemia (dose 20 mg/kg, ip), day 9; assay type: functional, organism-based; parameters: dose 20 mg/kg; how it was run: as §2
[34] = test system: Mus musculus; assay: The compound was evaluated for the median survival time (MST) in mice infected with cisplatin sensitive L1210 Leukemia (dose 80 mg/kg, ip), day 9; assay type: functional, organism-based; parameters: dose 80 mg/kg; how it was run: as §2
[35] = test system: Mus musculus; assay: The compound was evaluated for the median survival time (MST) in mice infected with cisplatin sensitive L1210 Leukemia (dose 40 mg/kg, ip), day 9; assay type: functional, organism-based; parameters: dose 40 mg/kg; how it was run: as §2
[36] = test system: Mus musculus; assay: The compound was evaluated for the median survival time (MST) in mice infected with cisplatin sensitive L1210 Leukemia (dose 10 mg/kg, ip), day 1; assay type: functional, organism-based; parameters: dose 10 mg/kg; how it was run: as §2
[37] = test system: Mus musculus; assay: The compound was evaluated for the mean body weight change (BWC) in mice infected with cisplatin sensitive L1210 Leukemia (dose 40 mg/kg, ip),day 5; assay type: functional, organism-based; parameters: dose 40 mg/kg; how it was run: as §2
[38] = test system: Mus musculus; assay: The compound was evaluated for the mean body weight change (BWC) in mice infected with cisplatin sensitive L1210 Leukemia (dose 80 mg/kg, ip),day 5; assay type: functional, organism-based; parameters: dose 80 mg/kg; how it was run: as §2
[39] = test system: Mus musculus; assay: The compound was evaluated for the mean body weight change (BWC) in mice infected with cisplatin resistant L1210 Leukemia (dose 20 mg/kg, ip),day 1; assay type: functional, organism-based; parameters: dose 20 mg/kg; how it was run: as §4
[40] = test system: Mus musculus; assay: The compound was evaluated for the mean body weight change (BWC) in mice infected with cisplatin resistant L1210 Leukemia (dose 15 mg/kg, ip),day 1; assay type: functional, organism-based; parameters: dose 15 mg/kg; how it was run: as §4
[41] = test system: Mus musculus; assay: The compound was evaluated for the mean body weight change (BWC) in mice infected with cisplatin sensitive L1210 Leukemia (dose 15 mg/kg, ip),day 1; assay type: functional, organism-based; parameters: dose 15 mg/kg; how it was run: as §2
[42] = test system: Mus musculus; assay: The compound was evaluated for the median survival time (MST) in mice infected with cisplatin sensitive L1210 Leukemia (dose 5 mg/kg, ip), day 1; assay type: functional, organism-based; parameters: dose 5 mg/kg; how it was run: as §2
[43] = organism: Mus musculus; assay: The compound was evaluated for the percentage increase in life span (ILS) based on dying mice only (excludes day 20 survivors) for following doses against L1210 Leukemia cell line, day1; assay type: functional, organism-based

GI50 [2]: 3.02 µM
Substance: [Bis(aminomethyl)diethylsilane]tetrachloroplatinum(IV)
TGI [1]: 46.8 µM

Substance: [Bis(aminomethyl)dimethylsilane]dichloroplatinum (II) [listing 1 of 2 here]
Log LC50 [3]: > -4.01

Substance: [Bis(aminomethyl)dimethylsilane]dichloroplatinum (II) [listing 2 of 2 here]
ILS [4]: 31% | BWC [5]: -2.9 g | MST [6]: 18.3 days | MST [7]: 11.8 days | MST [8]: 16.3 days | BWC [9]: 0.1 g | BWC [10]: -0.2 g | ILS [11]: 83% | BWC [12]: -2.5 g | MST [13]: 21.5 days | MST [14]: 13.8 days | BWC [15]: -0.9 g | MST [16]: 18 days | MST [17]: 14.8 days | ILS [18]: 152% | BWC [19]: -0.4 g | MST [20]: 15.5 days | BWC [21]: -1 g | MST [22]: 30 days | MST [23]: 12.5 days | BWC [24]: -0.6 g | ILS [25]: 109% | MST [26]: 20.5 days | TGI [1]: 83.2 µM | BWC [27]: -4.3 g | MST [28]: 16.8 days | ILS [29]: 138% | ILS [30]: 248% | BWC [31]: -1.1 g | BWC [32]: -0.2 g | MST [33]: 22.5 days | MST [34]: 6.3 days | MST [35]: 11.7 days | MST [36]: 22.5 days and 10.5 days | BWC [37]: -0.9 g | BWC [38]: -3.5 g | GI50 [2]: 20.4 µM | BWC [39]: -2.7 g | BWC [40]: -0.4 g | BWC [41]: -1.7 g | MST [42]: 21.5 days | ILS [43]: 88%
